ChEMBL document CHEMBL4819106, “Aminopyrazole based CDK9 PROTAC sensitizes pancreatic cancer cells to venetoclax” (Bioorg Med Chem Lett, 2021)
The source made the active and inactive calls. The calls are words filed in the database; no cut-off is given here.

Biological target: Protein cereblon/Cyclin-dependent kinase 9 (Homo sapiens, UniProt P50750+Q96SW2)
Test: Protac activity at CDK9/CRBN in human HEK293 cells assessed as degradation of CDK9 at 0.01 to 10 uM incubated for 24 hrs by Western blot analysis
Format: cell-based
Details: dose 0.01-10 µM
Summary of the method: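 HEK293 cells were treated with increasing concentrations (0.01–10 μM) for 24 hr. Lysates were analysed by western blot for CDK9 degradation.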

Sequence of Protein cereblon/Cyclin-dependent kinase 9 (P50750 whole entry, looked up): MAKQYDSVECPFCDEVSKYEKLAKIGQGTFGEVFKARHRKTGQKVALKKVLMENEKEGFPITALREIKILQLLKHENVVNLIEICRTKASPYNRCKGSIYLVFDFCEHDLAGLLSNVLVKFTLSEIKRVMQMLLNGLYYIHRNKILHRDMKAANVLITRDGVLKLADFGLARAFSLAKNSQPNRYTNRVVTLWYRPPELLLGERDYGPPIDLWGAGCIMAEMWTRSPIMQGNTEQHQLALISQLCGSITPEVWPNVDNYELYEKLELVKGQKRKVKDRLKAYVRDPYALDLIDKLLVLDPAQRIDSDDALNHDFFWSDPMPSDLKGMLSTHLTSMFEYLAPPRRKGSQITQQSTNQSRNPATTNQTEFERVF
Sequence of Protein cereblon/Cyclin-dependent kinase 9 (Q96SW2 whole entry, looked up): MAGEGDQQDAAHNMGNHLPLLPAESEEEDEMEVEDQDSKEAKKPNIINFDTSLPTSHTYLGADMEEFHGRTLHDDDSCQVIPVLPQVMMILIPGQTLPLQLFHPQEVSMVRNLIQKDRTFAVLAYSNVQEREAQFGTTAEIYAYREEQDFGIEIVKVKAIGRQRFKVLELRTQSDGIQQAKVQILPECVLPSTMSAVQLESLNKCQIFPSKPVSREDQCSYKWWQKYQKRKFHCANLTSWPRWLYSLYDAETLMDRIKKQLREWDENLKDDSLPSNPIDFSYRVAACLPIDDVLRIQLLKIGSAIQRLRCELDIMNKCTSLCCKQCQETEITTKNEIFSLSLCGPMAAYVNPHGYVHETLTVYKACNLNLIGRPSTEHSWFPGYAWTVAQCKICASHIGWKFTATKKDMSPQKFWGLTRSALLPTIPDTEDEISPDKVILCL

## O=C(CCCOc1ccc(CC(=O)Nc2cc(C3CCC3)[nH]n2)cc1)NCCCOCCOCCOCCCNc1cccc2c1C(=O)N(C1CCC(=O)NC1=O)C2=O (stereo unspecified)
  Activity: inactive
